Assay results taken from ChEMBL document CHEMBL1165943, “Design and synthesis of new anticancer pyrimidines with multiple-kinase inhibitory effect” (Bioorg Med Chem, 2010).

Assays:
Assay type in all cases: functional
[1] = system: MDA-MB-231; test: Cytotoxicity against human MDA-MB-231 cells assessed as cell growth at 10 uM; conditions: for growth at 10 µM: Homo sapiens, MDA-MB-231, read-out: Activity
Outline: (§1)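 Single-dose screen at 10 μM across the 60-cell-line panel. Cells grown in RPMI 1640 with 5% FBS and 2 mM L-glutamine, seeded at 5,000–40,000 cells/well according to doubling time, and treated 24 h later. Exposure lasted 48 h at 37 °C, 5% CO₂. Adherent cells were fixed with cold TCA, suspension cells were fixed settled, and both were stained with SRB and read at 515 nm. Growth % was recorded, with inhibition % = 100 − growth %.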

[2] = system: COLO 205; test: Cytotoxicity against human COLO205 cells assessed as cell growth at 10 uM; conditions: for growth at 10 µM: Homo sapiens, COLO 205, read-out: Activity
Outline: (§2)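 Single-concentration screen at 10 μM across the 60-cell-line panel (nine tissue types); growth percentage recorded per cell line, with inhibition taken as 100 minus growth percentage.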

[3] = Cytotoxicity against human […] cells assessed as cell growth at 10 uM; conditions: for growth at 10 µM: Homo sapiens, RPMI8266, read-out: Activity; outline: as §1
[4] = system: SR; test: Cytotoxicity against human SR cells assessed as cell growth at 10 uM; conditions: for growth at 10 µM: Homo sapiens, SR, read-out: Activity; outline: as §1
[5] = system: NCI/ADR-RES; test: Cytotoxicity against human NCI/ADR-RES cells assessed as cell growth at 10 uM; conditions: for growth at 10 µM: Homo sapiens, NCI/ADR-RES, read-out: Activity; outline: as §1
[6] = system: SN12C; test: Cytotoxicity against human SN12C cells assessed as cell growth at 10 uM; conditions: for growth at 10 µM: Homo sapiens, SN12C, read-out: Activity; outline: as §1
[7] = system: CCRF-CEM; test: Cytotoxicity against human CCRF-CEM cells assessed as cell growth at 10 uM; conditions: for growth at 10 µM: Homo sapiens, CCRF-CEM, read-out: Activity; outline: as §2
[8] = system: RXF 393; test: Cytotoxicity against human RXF393 cells assessed as cell growth at 10 uM; conditions: for growth at 10 µM: Homo sapiens, RXF 393, read-out: Activity; outline: as §1
[9] = system: SNB-75; test: Cytotoxicity against human SNB75 cells assessed as cell growth at 10 uM; conditions: for growth at 10 µM: Homo sapiens, SNB-75, read-out: Activity; outline: as §1
[10] = system: SK-MEL-2; test: Cytotoxicity against human SK-MEL-2 cells assessed as cell growth at 10 uM; conditions: for growth at 10 µM: Homo sapiens, SK-MEL-2, read-out: Activity; outline: as §1
[11] = system: UACC-62; test: Cytotoxicity against human UACC62 cells assessed as cell growth at 10 uM; conditions: for growth at 10 µM: Homo sapiens, UACC-62, read-out: Activity; outline: as §1
[12] = system: HOP-62; test: Cytotoxicity against human HOP62 cells assessed as cell growth at 10 uM; conditions: for growth at 10 µM: Homo sapiens, HOP-62, read-out: Activity; outline: as §2
[13] = system: IGROV-1; test: Cytotoxicity against human IGROV1 cells assessed as cell growth at 10 uM; conditions: for growth at 10 µM: Homo sapiens, IGROV-1, read-out: Activity; outline: as §1
[14] = system: M14; test: Cytotoxicity against human M14 cells assessed as cell growth at 10 uM; conditions: for growth at 10 µM: Homo sapiens, M14, read-out: Activity; outline: as §1
[15] = system: MCF7; test: Cytotoxicity against human MCF7 cells assessed as cell growth at 10 uM; conditions: for growth at 10 µM: Homo sapiens, MCF7, read-out: Activity; outline: as §1
[16] = system: T47D; test: Cytotoxicity against human T47D cells assessed as cell growth at 10 uM; conditions: for growth at 10 µM: Homo sapiens, T47D, read-out: Activity; outline: as §1
[17] = system: SK-MEL-28; test: Cytotoxicity against human SK-MEL-28 cells assessed as cell growth at 10 uM; conditions: for growth at 10 µM: Homo sapiens, SK-MEL-28, read-out: Activity; outline: as §1
[18] = system: HOP-92; test: Cytotoxicity against human HOP92 cells assessed as cell growth at 10 uM; conditions: for growth at 10 µM: Homo sapiens, HOP-92, read-out: Activity; outline: as §2
[19] = system: SW-620; test: Cytotoxicity against human SW620 cells assessed as cell growth at 10 uM; conditions: for growth at 10 µM: Homo sapiens, SW-620, read-out: Activity; outline: as §1
[20] = system: MDA-MB-435; test: Cytotoxicity against human MDA-MB-435 cells assessed as cell growth at 10 uM; conditions: read-out: Activity; outline: as §1
[21] = system: SNB-19; test: Cytotoxicity against human SNB19 cells assessed as cell growth at 10 uM; conditions: read-out: Activity; outline: as §1
[22] = system: HT-29; test: Cytotoxicity against human HT-29 cells assessed as cell growth at 10 uM; conditions: for growth at 10 µM: Homo sapiens, HT-29, read-out: Activity; outline: as §2
[23] = system: A549; test: Cytotoxicity against human A549 cells assessed as cell growth at 10 uM; conditions: for growth at 10 µM: Homo sapiens, A549, read-out: Activity; outline: as §2
[24] = Cytotoxicity against human Hs 578T cells assessed as cell growth at 10 uM; conditions: read-out: Activity; outline: as §2

| SMILES | growth at 10 µM [2] | growth at 10 µM [7] | growth at 10 µM [9] | growth at 10 µM [12] | growth at 10 µM [18] | growth at 10 µM [19] | growth at 10 µM [20] | growth at 10 µM [21] | growth at 10 µM [22] | growth at 10 µM [23] | growth at 10 µM [1] | growth at 10 µM [5] | growth at 10 µM [6] | growth at 10 µM [10] | growth at 10 µM [11] | growth at 10 µM [13] | growth at 10 µM [14] | growth at 10 µM [15] | growth at 10 µM [16] | growth at 10 µM [17] | other results |
| --- | --- | --- | --- | --- | --- | --- | --- | --- | --- | --- | --- | --- | --- | --- | --- | --- | --- | --- | --- | --- | --- |
| CC(=O)c1ccccc1-c1ccc(-c2ccnc(NC(=O)Nc3cc(C(F)(F)F)cc(C(F)(F)F)c3)n2)cn1 | 90.9% | 79.3% | 72% | 95.6% | 89.9% | 81.8% | 98.1% | 91.5% | 96.3% | 86.8% |  |  |  |  |  |  |  |  |  |  | Activity [1]: 83.21%; Activity [3]: 98.17%; Activity [4]: 19.97%; Activity [5]: 87.74%; Activity [6]: 96.07%; Activity [8]: 104.4%; Activity [10]: 95.01%; Activity [11]: 92.88%; Activity [13]: 78.4%; Activity [14]: 102.28%; Activity [15]: 75.33%; Activity [16]: 82.59%; Activity [17]: 109.71% |
| CC(=O)c1ccccc1-c1ccc(-c2ccnc(NC(=O)Nc3cc(C(F)(F)F)cc(C(F)(F)F)c3)n2)cn1.Cl |  |  |  |  |  |  |  |  |  |  | 83.7% | 80.9% | 88.4% | 78.8% | 94.3% | 91% | 98.2% | 89.8% | 85.4% | 103% | Activity [2]: 88.27%; Activity [3]: 75.92%; Activity [4]: 97.1%; Activity [7]: 88.36%; Activity [8]: 130.46%; Activity [9]: 77.47%; Activity [12]: 90.22%; Activity [18]: 101%; Activity [19]: 95.07%; Activity [22]: 95.08%; Activity [23]: 93.55% |
| O=C(Nc1cc(C(F)(F)F)cc(C(F)(F)F)c1)Nc1nccc(-c2ccc(Nc3ccccc3)nc2)n1 | 136% | 96.8% | 90.1% | 103% | 116% | 98.8% | 129% | 109% | 94.4% | 105% | 93.4% | 108% | 106% | 101% | 101% | 105% | 94.2% | 99.6% | 110% | 99.8% | growth at 10 µM [3]: 102%; growth at 10 µM [4]: 84.6%; growth at 10 µM [24]: 102% |
| c1ccc(-c2ccc(-c3ccnc(Nc4ccc(N(c5ccccc5)c5ccccc5)cc4)n3)cn2)cc1 | 116% | 73.1% | 102% | 122% | 151% | 78.3% | 98.5% | 135% | 89.5% | 77.1% | 123% | 125% |  | 102% | 96.9% | 67.2% | 90.2% | 96.6% | 111% | 118% | growth at 10 µM [3]: 110%; growth at 10 µM [4]: 38.7%; growth at 10 µM [8]: 99.4%; growth at 10 µM [24]: 76.8% |
| Cc1cc(-c2cccnc2)nc(NC(=O)c2cccc(C(F)(F)F)c2)n1 | 119% | 94.8% | 93.5% | 106% | 107% | 105% | 100% | 90.8% | 98.9% | 97.4% | 98.4% | 91.2% | 95.3% | 93.5% | 92.3% | 103% | 109% | 91.5% | 95.5% | 108% | growth at 10 µM [3]: 98.6%; growth at 10 µM [4]: 106%; growth at 10 µM [8]: 90.8%; growth at 10 µM [24]: 107% |
